Experimental data collected from several papers.
Compare with care: the assays were run in different laboratories.
Cell line: HOP-92
Effect on: cell growth or viability

Structure (SMILES)	test	conditions	endpoint	result
COc1ccc(C(=O)/C=C/c2cccc(Br)c2)cc1S(N)(=O)=O	SRB	48 h	GI50	1800 nM
COc1ccc(-c2ccc(-c3ccc(C(=N)N)nc3)s2)cc1	SRB	–	GI50	1500 nM
CCCc1n(Cc2ccc3ccccc3n2)cc[n+]1Cc1ccc2ccccc2n1	SRB	–	TGI	3230 nM
COc1ccc(C(=O)/C=C/c2cccnc2)cc1S(N)(=O)=O	SRB	10 µM	inhibition	44%
CCCCc1n(Cc2ccc3ccccc3n2)cc[n+]1Cc1ccc2ccccc2n1	SRB	–	TGI	3360 nM
O=C1Nc2ccccc2C1=NNc1nnc2n1N=C(c1ccccc1)CS2	SRB	10 µM	inhibition	36%
O=C1NCCc2[nH]c(-c3ccncc3)cc21	–	–	IC50	6400 nM
COc1cccc(Oc2ccccc2NC(=O)CNC(=O)c2cccc3ccccc23)c1	SRB	48 h	GI50	204 nM
O=C1NC(=NCc2cccs2)S/C1=C\c1ccc2ncccc2c1	–	–	IC50	6040 nM
COc1ccc(-c2ccc(-c3ccc(C(=N)N)nc3)s2)cc1Cl	SRB	–	GI50	1630 nM
CCc1n(Cc2ccc3ccccc3n2)cc[n+]1Cc1ccc2ccccc2c1	SRB	–	TGI	671 nM
